In the library only some 3.4% were active in any assay of this set; here they are far more common.
S100A4 inh HTS: inhibitors of S100A4-myosin IIA peptide binding, primary screen, biochemical, fluorescence polarization, TAMRA-MyoIIA peptide | Protein S100-A4 (Homo sapiens), P26447 | inhibition, % at 10.7 µM | 0.14% of 360,000 active | AID 652163, 2013;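 active = mean inhibition of at least 70% across replicates, with every replicate also reaching that level; inconclusive = mean inhibition reaches 70% but some replicates fall short; inactive = mean inhibition below 70%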
Target sequence (P26447 whole entry, looked up): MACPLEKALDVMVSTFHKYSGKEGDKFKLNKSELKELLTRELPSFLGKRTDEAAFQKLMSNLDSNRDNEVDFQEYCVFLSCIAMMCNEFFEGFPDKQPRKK
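Test system – S100A4 monomer (human) · Compound – single-point compound testing · Schedule – 5 min incubation before reading · Probe or stimulus – TAMRA-labelled myosin IIA heavy-chain peptide probe, 5 nM · Benchmarks – neutral control DMSO, positive control TFP · Medium – Calcium-containing HEPES buffer, pH 7.2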
Ecoli rRNA inh: reduced GFP signal of wild-type E. coli, primary screen, bacterial rRNA inhibitor project, GFP/RFP fluorescence, OD600, single point; E. coli WT GFP vs humanized-ribosome RFP mutants, 24 h; hits give low values; DMSO median 0, no signal -100; 1.6% of 350,000 active; GFP signal change (wild-type ribosome), % (no concentration beside the values);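 active = significant combined selectivity score with lowered wild-type GFP, culture density cut under 30%, mutant RFP and density less affected; inactive = any of these conditions unmet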
ERAP1 HTS inh: human ERAP1 aminopeptidase inhibitors, primary screen, biochemical, single point, plate reader; Endoplasmic reticulum aminopeptidase 1 (Homo sapiens), Q9NZ08; recombinant ERAP1, Leu-AMC fluorescence, 60 min; 0.15% of 340,000 active; inhibition, % at 10.7 µM;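 active = mean replicate inhibition of at least 30%, or all replicates individually reaching that 30% level; inactive = mean below 30% and not every replicate reaching it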;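 note: 0% = neutral control wells and 100% = L-leucinethiol positive control wells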
MLL AF4-AF9 inh: inhibitors of AF4 peptide binding to AF9, primary screen, biochemical, AlphaScreen, biotin-AF4 peptide, FLAG-AF9, single point; Protein AF-9 (Homo sapiens), P42568; inhibition, % at 10 µM; 0.47% of 350,000 active; AID 651704, 2012;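 active = every replicate reaching a set inhibition limit, whatever the replicate mean, cut at about 25% in these data; inconclusive = mean inhibition reaches that limit but some replicates miss it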;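 note: 0% = plate neutral control median and 100% = total signal loss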
E-sel inducer: E-selectin induction in HUVECs, primary screen, imaging, HUVEC, immunofluorescence imaging, single point; P16581; normalized: neutral wells 0, TNF-alpha wells 100; activation, % at 7.58 µM; 0.37% of 260,000 active; AID 686992, 2013;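 active = mean E-selectin-positive cell signal at least 10% of the positive control, reached in at least 60% of replicates, without over 20% cell loss; inconclusive = no rule given, readout overlaps actives, possibly toxicity-flagged; inactive = the rest, including those meeting only one limit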
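material = human umbilical vein endothelial cells (HUVEC), E-selectin induction | quantity = 3,000 cells/well | medium = EGM-2 growth medium on 0.1% gelatin-coated wells | technique = immunofluorescence imaging | read-out basis = % PE-positive cells | control set = TNF-alpha positive control, DMSO neutral control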
SIRT5 block: SIRT5 desuccinylase inhibitors, primary screen, biochemical, fluorescence imaging, single point, set 5; NAD-dependent protein deacylase sirtuin-5, mitochondrial (Homo sapiens), Q9NXA8; Purified SirT5, succinyl-peptide AMC, trypsin-coupled fluorescence; inhibition, % at 15 µM; 1.1% of 330,000 active; in the data active = inhibition above about 15%; inconclusive = no clear call, values can overlap the other calls
Target sequence (Q9NXA8 whole entry, looked up): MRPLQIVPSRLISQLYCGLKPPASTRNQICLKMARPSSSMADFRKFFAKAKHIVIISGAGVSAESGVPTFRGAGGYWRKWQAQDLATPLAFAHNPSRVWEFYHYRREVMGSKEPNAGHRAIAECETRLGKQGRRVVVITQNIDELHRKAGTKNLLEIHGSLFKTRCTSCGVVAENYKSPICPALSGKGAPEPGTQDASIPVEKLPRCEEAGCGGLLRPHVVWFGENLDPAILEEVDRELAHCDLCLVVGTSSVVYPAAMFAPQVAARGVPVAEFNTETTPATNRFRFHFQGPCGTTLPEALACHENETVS
Active calls of the source: *; ? = inconclusive; . = no result given; ! = repeats disagree.

SMILES	S100A4 inh HTS	Ecoli rRNA inh	ERAP1 HTS inh	MLL AF4-AF9 inh	E-sel inducer	SIRT5 block
COc1ccc(C#Cc2ccc([C@@H]3[C@@H](CO)N4CCCCN(C(=O)Cc5ccncc5)C[C@H]34)cc2)cc1	-15.7	-20.1	-1.5	-3.3	0.1	-1.3
CN(C)c1ccc(-[n+]2c(-c3ccccc3)cc(-c3ccccc3)cc2-c2ccccc2)cc1	-7.6	-59.0	14.5	31.0*	.	7.7
O=C1CNC[C@H]2[C@@H](c3ccc(Br)cc3)[C@H](CO)N12	2.1	4.2	-3.2	-0.2	0.1	1.4
COc1ccc2c(c1)c(C(=O)C(C)N1CCCCC1)c(C)n2C (stereo not given)	-34.1	3.9	-0.6	-2.2	1.4	-4.2
CC=Cc1ccc2n(c1=O)C[C@@H]1[C@@H](CO)[C@H](C(=O)OC)[C@H]2N1CC1CCCC1 (mixture of isomers)	7.0	-1.5	0.4	-0.5	-0.3	-1.0
CCCN1[C@@H]2Cn3c(cccc3=O)[C@H]1[C@@H](C(=O)N(C)C)[C@@H]2CO	3.5	1.4	-3.2	-2.0	-0.2	1.1
COc1cc(O)c2c(c1)/C=C/C[C@H](O)[C@H](O)C(=O)CCC[C@H](C)OC2=O	-0.7	-25.0*	3.3	-48.2	-0.8	.
O=C(CF)NC(NC(=S)Nc1cccc([N+](=O)[O-])c1)C(Cl)(Cl)Cl (stereo not given)	-0.3	2.8	-36.0	6.5	.	-3.7
CCN1C[C@]2(COC)CC[C@H](OC)[C@@]34C1[C@]1(OCO[C@@]15C[C@H](OC)[C@H]1C[C@@H]3[C@@H]5[C@H]1OC)[C@@H](O)[C@H]24	-3.7	.	-0.5	-3.4	?	-2.7
O=c1[nH]sc2cc(F)ccc12	-0.9	-56.6	31.3*	-12.7	-2.2	-6.4
Clc1ccccc1CN1CCN(c2ccccc2Cl)CC1	-4.3	-42.2*	-2.7	1.1	.	1.0
C[C@]12C=CC(=O)C=C1C=C[C@@H]1C2CC[C@]2(C)C(=O)CCC12 (stereo not given in full)	-2.1	-27.5*	-1.4	-2.4	-0.4	-0.7
c1ccc2c(N3CCNCC3)cccc2c1	0.2	.	0.4	-2.7	0.4	-3.2
O=C(O)[C@@H]1[C@@H](CO)[C@@H]2Cn3c(ccc(-c4ccncc4)c3=O)[C@H]1N2C(=O)C1CCCCC1	9.8	4.5	1.3	7.6	0.3	-68.5
CC(=O)O[C@H]1CCC2C3CC[C@H]4[C@@H](O)[C@H](O)CC[C@]4(C)C3CC[C@@]21C (stereo not given in full)	-0.8	12.4	-1.9	-7.4	-0.4	.
CCOC(=O)c1c(C)n(C(C)C)c2ccc(OC)cc12	5.5	-28.5*	-1.6	-1.4	5.1	-1.1
O=c1c2ccccc2nc(/C=C/c2ccc([N+](=O)[O-])o2)n1-c1ccc(O)cc1	8.1	13.1	-4.4	-2.3	.	2.5
COC(=O)[C@H]1[C@H](CO)[C@H]2Cn3c(ccc(C4=CCCC4)c3=O)[C@@H]1N2S(=O)(=O)c1cn(C)cn1	9.6	1.7	2.0	-2.0	-0.1	-12.8
CC=Cc1ccc2n(c1=O)C[C@H]1[C@H](CO)[C@@H](C(=O)O)[C@@H]2N1S(=O)(=O)c1ccccc1C (mixture of isomers)	-5.6	3.8	0.4	2.2	-0.5	-15.4
COC(=O)C1=C(N)Oc2cc(C)oc(=O)c2C12C(=O)Nc1ccccc12 (stereo not given)	-11.3	-23.2*	7.8	0.3	2.6	-2.3
CCN1C[C@]2(CO)CC[C@H](OC)[C@@]34C2[C@H](OC)[C@@](O)(C13)[C@@]1(O)C[C@H](OC)[C@H]2C[C@@H]4[C@@H]1[C@H]2OC	-0.6	7.2	-3.6	-0.3	0.1	24.3*
NC1=C([N+](=O)[O-])C(c2ccc3c(c2)OCO3)c2c(c3ccccc3oc2=O)O1 (stereo not given)	-13.2	-29.1*	2.7	-6.6	.	0.1
CC(=O)N1C[C@@H]2N[C@H](C1)C2c1ccc(Br)cc1 (stereo not given in full)	.	1.0	.	.	.	.
O=C(O)c1cccc2c1NC(c1cccc([N+](=O)[O-])c1)C1CC(Sc3ccccc3[N+](=O)[O-])C(Cl)C21 (stereo not given)	-3.9	-24.0	-0.5	27.2*	-0.2	8.0
O=[N+]([O-])c1cccc(C2N3CCCN23)c1 (stereo not given)	1.4	14.0	0.2	-0.5	.	-2.3
SMILES	S100A4 inh HTS	Ecoli rRNA inh	ERAP1 HTS inh	MLL AF4-AF9 inh	E-sel inducer	SIRT5 block
COc1ccc(NC(=S)NC(NC(=O)CF)C(Cl)(Cl)Cl)cc1[N+](=O)[O-] (stereo not given)	2.5	-21.8*	-5.4	1.5	1.5	-4.1
CC(=O)O[C@H]1CCC2C3CCC4=CC(=O)CCC4=C3C=C[C@@]21C (stereo not given in full)	-0.6	-17.9*	0.1	8.7	-0.2	-2.2
Cc1cccc(-n2c(/C=C/c3ccc([N+](=O)[O-])o3)nc3ccccc3c2=O)c1	-27.2	19.3	-4.0	7.9	.	18.2*
N#Cc1cccc(-c2ccc([C@H]3[C@@H](CO)N4CCCCN(C(=O)Cc5ccccc5)C[C@@H]34)cc2)c1	-20.5	-20.5	-1.7	-4.9	-0.2	-0.1
Clc1ccccc1N1CCN(Cc2ccc3c(c2)OCO3)CC1	-23.8	-29.9	4.3	12.5	.	-3.0
O=C1NC(=O)C2(Cc3cc([N+](=O)[O-])ccc3N3CCN(C(=O)c4ccccc4)CC32)C(=O)N1 (stereo not given)	-2.3	-29.3*	5.7	2.7	.	5.3
O=C1NC(=S)NC(=O)C1=Cc1ccc(Br)s1	-39.7	25.9	3.5	-3.1	.	24.2*
O=C(Cc1cccnc1)N1CCCCN2[C@H](CO)[C@H](c3ccc(C#CC4CC4)cc3)[C@H]2C1	-1.4	.	5.2	4.5	.	1.0
c1ccc2nc(N3CCNCC3)ccc2c1	-2.4	-2.4	-2.7	-3.3	70.3*!	-2.8
CN1CC(C(=O)c2ccc(Cl)cc2)C(c2ccc(N(C)C)cc2)C1 (stereo not given)	2.1	-14.8	-0.1	40.2*	.	-4.6
C=COCCn1c(C)c(C(C)=O)c2cc(O)ccc21	5.1	-11.5	0.3	-1.8	56.5*	14.9
O=C(Cc1ccccc1)N1CCCCN2[C@H](CO)[C@H](c3ccc(C#CC4(O)CCCC4)cc3)[C@H]2C1	-9.4	0.0	2.9	-5.8	-0.5	2.0
